This note sets out measurements from ChEMBL document CHEMBL4325909, “Synthesis and evaluation of chalcone analogues containing a 4-oxoquinazolin-2-yl group as potential anti-tumor agents” (Eur J Med Chem, 2019).

In assay [1] the test system is HCT-116. Description: Cytotoxicity against human HCT116 cells assessed as reduction in cell viability after 72 hrs by MTS assay. In kind it is functional, cell-based. Conditions: HCT-116, 72 h. In short, it runs like this: (§1)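 Cells kept in DMEM with 10% FBS at 37 °C, 5% CO2. Proliferation read by MTS (CellTiter 96 AQueous One) 72 h after exposure across a concentration range. IC50 is the concentration giving 50% proliferation inhibition. Triplicate wells, three independent experiments, mean ± SD.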
A general note: Tetrazolium dyes change colour on reduction, which living cells bring about.

Assay [2] relates to MCF7. Description: Cytotoxicity against human MCF7 cells assessed as reduction in cell viability after 72 hrs by MTS assay. It is filed as functional, cell-based. Conditions: MCF7, 72 h. In short, it runs like this: as §1
The test system of assay [3] is HCT-116. Put plainly: Cytotoxicity against human HCT116 cells assessed as reduction in cell viability at 20 uM after 72 hrs by MTS assay relative to control. It is filed as functional. The procedure, abridged:
(§2)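 Cells grown in DMEM with 10% FBS at 37 °C, 5% CO2, exposed to 20 μM for 72 h. Proliferation read by MTS and inhibition expressed relative to vehicle. ≥50% inhibition counted as active. Triplicate wells, three independent experiments.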

Assay [4] has as its system MCF7. Put plainly: Cytotoxicity against human MCF7 cells assessed as reduction in cell viability at 20 uM after 72 hrs by MTS assay relative to control. In kind it is functional. The procedure, abridged: as §2

Regarding `COc1cc(/C=C/C(=O)c2nc3ccccc3c(=O)[nH]2)cc(OC)c1OC`, the IC50 in the assay on HCT-116 [1] and in the assay with MCF7 [2] was > 20 µM throughout. The Activity result in the assay on HCT-116 [3] was “>=50%”; with MCF7 [4] it was < 50%.
Consider `O=C(/C=C/c1ccc(F)cc1)c1nc2ccccc2c(=O)[nH]1`, for which the IC50 (in general, the concentration that gives 50% inhibition) was 15.2 µM with HCT-116 [1] and > 20 µM with MCF7 [2]. Also, the Activity result in the assay with HCT-116 [3] and in the assay on MCF7 [4] was “>=50%” each time.
`O=C(/C=C/c1ccc([N+](=O)[O-])cc1)c1nc2ccccc2c(=O)[nH]1`: the figures for the IC50 with HCT-116 [1] and with MCF7 [2] were 13.2 µM and > 20 µM, respectively. The Activity result in the assay with HCT-116 [3] and in the assay with MCF7 [4] was “>=50%” each time.
As for `O=C(/C=C/c1ccc(Br)cc1)c1nc2ccccc2c(=O)[nH]1`, the 50% inhibitory concentration (IC50) with HCT-116 [1] and in the assay on MCF7 [2] was > 20 µM throughout. Also, the Activity entry with HCT-116 [3] and in the assay with MCF7 [4] was “>=50%” in each case.
For the compound `O=C(/C=C/c1ccccn1)c1nc2ccccc2c(=O)[nH]1`, the IC50 in the assay on HCT-116 [1] and in the assay with MCF7 [2] was > 20 µM throughout. Besides, the Activity entry in the assay with HCT-116 [3] and in the assay with MCF7 [4] was “>=50%” in each case.
As for `COc1cc(C(=O)/C=C/c2nc3ccccc3c(=O)[nH]2)ccc1O`, the IC50 with HCT-116 [1] was found to be 4.58 µM; in the assay on MCF7 [2], 6.05 µM. For the same compound, the Activity entry with HCT-116 [3] and with MCF7 [4] was “>=50%” throughout.
Turning to `O=C(/C=C/c1nc2ccccc2c(=O)[nH]1)c1ccccc1`, the values for the IC50 with HCT-116 [1] and in the assay on MCF7 [2] were 5.47 µM and 4.09 µM, respectively. Moreover, the Activity result with HCT-116 [3] and with MCF7 [4] was “>=50%” throughout.
With `O=C(/C=C/c1nc2ccccc2c(=O)[nH]1)c1ccc(F)cc1`, the IC50 in the assay with HCT-116 [1] and in the assay with MCF7 [2] was > 20 µM in each case. The Activity with HCT-116 [3] and in the assay on MCF7 [4] was < 50% in each case.
In the case of `O=C(/C=C/c1nc2ccccc2c(=O)[nH]1)c1ccc(Cl)cc1`, the IC50 in the assay with HCT-116 [1] amounted to 6.1 µM; in the assay with MCF7 [2], 6.09 µM. In addition, the Activity entry in the assay on HCT-116 [3] and in the assay with MCF7 [4] was “>=50%” each time.
Turning to `COc1cc(/C=C/C(=O)c2nc3ccccc3c(=O)[nH]2)cc(OC)c1`, the IC50 came to 15.8 µM with HCT-116 [1] and 16.8 µM in the assay with MCF7 [2]. Also, the Activity entry in the assay with HCT-116 [3] and with MCF7 [4] was “>=50%” each time.
As to `O=C(/C=C/c1ccco1)c1nc2ccccc2c(=O)[nH]1`, the IC50 in the assay on HCT-116 [1] and with MCF7 [2] was > 20 µM throughout. In addition, the Activity result with HCT-116 [3] and in the assay with MCF7 [4] was “>=50%” each time.
Consider `O=C(/C=C/c1cccs1)c1nc2ccccc2c(=O)[nH]1`, for which the IC50 in the assay with HCT-116 [1] and in the assay with MCF7 [2] was > 20 µM each time. In addition, the Activity entry in the assay on HCT-116 [3] and in the assay with MCF7 [4] was “>=50%” throughout.
Regarding `Cc1ccc(C(=O)/C=C/c2nc3ccccc3c(=O)[nH]2)cc1`, the IC50 with HCT-116 [1] amounted to 5.75 µM; in the assay with MCF7 [2], 9.44 µM. In addition, the Activity result in the assay on HCT-116 [3] and with MCF7 [4] was “>=50%” each time.
Regarding `COc1cc(C(=O)/C=C/c2nc3ccccc3c(=O)[nH]2)cc(OC)c1OC`, the IC50 was 12.8 µM in the assay on HCT-116 [1] and 13.9 µM in the assay on MCF7 [2]. The Activity result in the assay on HCT-116 [3] and in the assay on MCF7 [4] was “>=50%” in each case.
As to `COc1ccc(C(=O)/C=C/c2nc3ccccc3c(=O)[nH]2)cc1`, the IC50 is 10 µM in the assay with HCT-116 [1] and 10.2 µM in the assay on MCF7 [2]. The Activity entry in the assay with HCT-116 [3] and with MCF7 [4] was “>=50%” in each case.
In the case of `COc1cccc(C(=O)/C=C/c2nc3ccccc3c(=O)[nH]2)c1`, the IC50 turned out to be 12 µM with HCT-116 [1] and 12.9 µM with MCF7 [2]. For the same compound, the Activity result with HCT-116 [3] and in the assay with MCF7 [4] was “>=50%” in each case.
Consider `O=C(/C=C/c1cccnc1)c1nc2ccccc2c(=O)[nH]1`, for which the IC50 with HCT-116 [1] and with MCF7 [2] was > 20 µM throughout. Moreover, the Activity result in the assay on HCT-116 [3] and in the assay with MCF7 [4] was “>=50%” each time.
As to `O=C(/C=C/c1ccc(Cl)cc1)c1nc2ccccc2c(=O)[nH]1`, the IC50 with HCT-116 [1] was 15.6 µM; in the assay with MCF7 [2] it was > 20 µM. Moreover, the Activity result in the assay on HCT-116 [3] and in the assay with MCF7 [4] was “>=50%” each time.
Consider `COc1cccc(/C=C/C(=O)c2nc3ccccc3c(=O)[nH]2)c1`, for which the values for the IC50 in the assay with HCT-116 [1] and in the assay with MCF7 [2] were 14.7 µM and 15.5 µM, respectively. In addition, the Activity entry in the assay on HCT-116 [3] and with MCF7 [4] was “>=50%” throughout.
Regarding `Cc1ccc(/C=C/C(=O)c2nc3ccccc3c(=O)[nH]2)cc1`, the IC50 in the assay on HCT-116 [1] and with MCF7 [2] was > 20 µM in each case. For the same compound, the Activity entry is “>=50%” with HCT-116 [3] and < 50% in the assay on MCF7 [4].
As for `O=C(/C=C/c1nc2ccccc2c(=O)[nH]1)c1ccc(Cl)c(Cl)c1`, the results for the IC50 with HCT-116 [1] and in the assay with MCF7 [2] were 17 µM and 8.21 µM, respectively. The Activity result with HCT-116 [3] and with MCF7 [4] was “>=50%” throughout.
`COc1ccc(/C=C/C(=O)c2nc3ccccc3c(=O)[nH]2)c(OC)c1`: the IC50 with HCT-116 [1] and in the assay with MCF7 [2] was > 20 µM each time. Further, the Activity with HCT-116 [3] and in the assay with MCF7 [4] was < 50% throughout.
In the case of `COc1ccccc1/C=C/C(=O)c1nc2ccccc2c(=O)[nH]1`, the IC50 in the assay on HCT-116 [1] and in the assay on MCF7 [2] was > 20 µM throughout. The Activity was < 50% in the assay on HCT-116 [3] and “>=50%” with MCF7 [4].
Take `O=C(/C=C/c1ccncc1)c1nc2ccccc2c(=O)[nH]1`: the IC50 in the assay on HCT-116 [1] and in the assay with MCF7 [2] was > 20 µM each time. Also, the Activity entry in the assay on HCT-116 [3] is “>=50%”; with MCF7 [4], < 50%.
Regarding `COc1cc(OC)c(C(=O)/C=C/c2nc3ccccc3c(=O)[nH]2)c(OC)c1`, the values for the IC50 in the assay with HCT-116 [1] and in the assay on MCF7 [2] were 5.57 µM and 5.02 µM, respectively. The Activity entry with HCT-116 [3] and in the assay on MCF7 [4] was “>=50%” throughout.
As to `COc1ccc(/C=C/C(=O)c2nc3ccccc3c(=O)[nH]2)cc1`, the IC50 in the assay on HCT-116 [1] and in the assay on MCF7 [2] was > 20 µM each time. For the same compound, the Activity in the assay on HCT-116 [3] and in the assay with MCF7 [4] was < 50% in each case.
As for `O=C(/C=C/c1nc2ccccc2c(=O)[nH]1)c1ccc(C(F)(F)F)cc1`, the 50% inhibitory concentration (IC50) in the assay on HCT-116 [1] and in the assay on MCF7 [2] was > 20 µM each time. In addition, the Activity with HCT-116 [3] and with MCF7 [4] was < 50% in each case.
As for `N#Cc1ccc(/C=C/C(=O)c2nc3ccccc3c(=O)[nH]2)cc1`, the values for the IC50 in the assay on HCT-116 [1] and in the assay with MCF7 [2] were 19.8 µM and > 20 µM, respectively. Also, the Activity entry in the assay with HCT-116 [3] and in the assay with MCF7 [4] was “>=50%” in each case.
On to `O=C(/C=C/c1ccccc1)c1nc2ccccc2c(=O)[nH]1`, for which the IC50 in the assay with HCT-116 [1] and in the assay on MCF7 [2] was > 20 µM throughout. The results for the Activity in the assay with HCT-116 [3] and with MCF7 [4] were < 50% and “>=50%”, respectively.
For the compound `Nc1ccc(C(=O)/C=C/c2nc3ccccc3c(=O)[nH]2)cc1`, the IC50 with HCT-116 [1] and with MCF7 [2] was > 20 µM in each case. The Activity with HCT-116 [3] and in the assay with MCF7 [4] was < 50% in each case.
Turning to `COc1ccc(/C=C/C(=O)c2nc3ccccc3c(=O)[nH]2)cc1OC`, the IC50 in the assay on HCT-116 [1] and with MCF7 [2] was > 20 µM in each case. Besides, the Activity with HCT-116 [3] and in the assay on MCF7 [4] was < 50% each time.
